According to ChEMBL document CHEMBL4364340, “Discovery of N-(1-Acryloylazetidin-3-yl)-2-(1H-indol-1-yl)acetamides as Covalent Inhibitors of KRASG12C” (ACS Med Chem Lett, 2019):
Converted amounts (≈) assume the structure as drawn.

What was measured:
[1] = Half life of compound in phosphate buffer at pH 7.4 in presence of GSH by LC/MS analysis; type: physicochemical; details: phosphate buffer with GSH
Procedure, shortened: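 Intrinsic thiol reactivity toward 5 mM glutathione. Half-life is taken from the rate at which parent compound disappears.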

[2] = test system: GTPase KRas (Homo sapiens), P01116 [G12C]; experiment: Inhibition of KRAS G12C mutant (unknown origin) at 10 uM incubated for 0.2 hrs in presence of GDP by rapidfire mass spectrometry analysis relative to control
Procedure, shortened: (§1)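 GDP-bound KRASG12C (2 μM) incubated with 10 μM compound. Intact-protein mass spectrometry quantifies relative % covalent adduct at Cys12 at the stated time point.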

[3] = test system: GTPase KRas (Homo sapiens), P01116 [G12C]; experiment: Inhibition of KRAS G12C mutant (unknown origin) at 10 uM incubated for 20 hrs in presence of GDP by rapidfire mass spectrometry analysis relative to control; procedure, shortened: as §1
[4] = test system: GTPase KRas (Homo sapiens), P01116 [G12C]; experiment: Inhibition of KRAS G12C mutant (unknown origin) at 10 uM incubated for 2 hrs in presence of GDP by rapidfire mass spectrometry analysis relative to control; procedure, shortened: as §1
[5] = test system: GTPase KRas (Homo sapiens), P01116 [G12C]; experiment: Inhibition of KRAS G12C mutant (unknown origin) assessed as pseudo first order rate constant incubated for 0.02 to 20 hrs in presence of GDP by rapidfire mass spectrometry analysis
Procedure, shortened: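 GDP-bound KRASG12C (2 μM) with 10 μM compound. Intact-protein MS measures covalent adduct at Cys12 after 0.02, 0.2, 2 and 20 h. Conversions between 10% and 90% are converted to kobs/[I] (M–1 s–1) under pseudo-first-order kinetics.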

GTPase KRas [6] = target: GTPase KRas (Homo sapiens, UniProt P01116, G12C); experiment: Inhibition of KRAS G12C mutant in human MIAPaCa2 cells assessed as reduction in EGF-induced ERK1/2 phosphorylation incubated for 4 hrs followed by EGF addition by luminescence based assay; type: cell-based
[7] = test system: GTPase KRas (Homo sapiens), P01116 [G12C]; experiment: Inhibition of KRAS G12C mutant (unknown origin) at 10 uM incubated for 0.02 hrs in presence of GDP by rapidfire mass spectrometry analysis relative to control
Procedure, shortened: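 Intact-protein mass spectrometry of covalent adduct formation at Cys12 of GDP-bound KRASG12C. Test compound at 10 μM, with read-outs at 0.02, 0.2, 2 and 20 h. Values are the relative % of protein bound, measured directly under pseudo-first-order conditions. Earlier incubations in the paper used 2 μM protein.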

GTPase KRas [8] = target: GTPase KRas (Homo sapiens, UniProt P01116, C118A/G12C); experiment: Inhibition of GDP bound N terminal His-tagged KRAS G12C/C118A mutant (unknown origin) (1 to 169 residues) assessed as reduction in SOS-mediated guanine nucleotide exchange preincubated for 2 hrs followed by addition of SOS and GTP and measured after 1 hr by alphascreen assay
Procedure, shortened: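 Inhibitor preincubated with protein 2 h, then SOS1 and GTP added to exchange GTP into the nucleotide site. GTP loading read as proximity of RAF Ras-binding domain, which binds only active KRAS. IC50 from dose response.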

[9] = Hepatic intrinsic clearance in human hepatocytes assessed per 10^6 cells at 0.5 uM after 60 mins; type: ADME, cell-based, Hepatocyte; details: read-out: CLH
Procedure, shortened: (§2)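 Intrinsic clearance in mouse, rat or human hepatocytes. Compound at 0.5 μM, 0.5 million cells/mL, incubated 60 min.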

[10] = Hepatic intrinsic clearance in mouse hepatocytes assessed per 10^6 cells at 0.5 uM after 60 mins; type: ADME, cell-based, Hepatocyte; details: read-out: CLH; procedure, shortened: as §2
[11] = Plasma protein binding in mouse assessed as unbound fraction at 5 uM by ultracentrifugation method; type: ADME, cell-free
Procedure, shortened: (§3)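 Plasma protein binding measured by ultracentrifugation, compound at 5 μM.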

[12] = Oral bioavailability in mouse at 10 mg/kg; type: ADME, organism-based; details: in vivo
Procedure, shortened: (§4)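 Mouse and rat PK: single 1 mg/kg iv dose given in 100% DMSO, and 10 mg/kg po dose given in 1% Tween 80, 2% HPMC, 97% water.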

[13] = Intrinsic clearance in rat liver microsomes at 1 uM measured after 30 mins in presence of NADPH by LC-MS analysis; type: ADME, Microsome; details: read-out: CLH
[14] = Plasma protein binding in rat assessed as unbound fraction at 5 uM by ultracentrifugation method; type: ADME, cell-free; procedure, shortened: as §3
[15] = Oral bioavailability in rat at 10 mg/kg; type: ADME, organism-based; details: in vivo; procedure, shortened: as §4
[16] = Intrinsic clearance in human liver microsomes at 1 uM measured after 30 mins in presence of NADPH by LC-MS analysis; type: ADME, Microsome; details: read-out: CLH
[17] = Hepatic intrinsic clearance in rat hepatocytes assessed per 10^6 cells at 0.5 uM after 60 mins; type: ADME, cell-based, Hepatocyte; details: read-out: CLH; procedure, shortened: as §2
[18] = Half-life in mouse at 10 mg/kg, po; type: ADME, organism-based; details: in vivo; procedure, shortened: as §4
[19] = Intrinsic clearance in mouse liver microsomes at 1 uM measured after 30 mins in presence of NADPH by LC-MS analysis; type: ADME, Microsome; details: read-out: CLH
[20] = Half-life in rat at 10 mg/kg, po; type: ADME, organism-based; details: in vivo; procedure, shortened: as §4
[21] = Clearance in mouse at […]; type: ADME, organism-based; details: in vivo; procedure, shortened: as §4
[22] = Solubility of compound in FASIIF measured after 72 hrs by HPLC; type: physicochemical; details: FaSSIF
Procedure, shortened: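 Solubility in fasted-state simulated intestinal fluid, measured by HPLC after equilibration at room temperature for 72 h.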

[23] = Clearance in rat at […]; type: ADME, organism-based; details: in vivo; procedure, shortened: as §4
[24] = Plasma protein binding in human assessed as unbound fraction at 5 uM by ultracentrifugation method; type: ADME, cell-free; procedure, shortened: as §3
[25] = Volume of distribution at steady state in mouse at […]; type: ADME, organism-based; details: in vivo; procedure, shortened: as §4
A549 = experiment: Cytotoxicity against human A549 cells assessed as reduction in cell viability measured after 72 hrs by Celltiter-Glo luminescent cell viability assay; type: functional, cell-based; details: A549, 72 h
Procedure, shortened: (§5)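 Cell viability in MIA PaCa-2 (KRAS p.G12C) or A549 (KRAS p.G12S) cells, read by CellTiter-Glo luminescence.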

MIA PaCa-2 = experiment: Cytotoxicity against human MIAPaCa2 cells assessed as reduction in cell viability measured after 72 hrs by Celltiter-Glo luminescent cell viability assay; type: functional, cell-based; details: MIA PaCa-2, 72 h; procedure, shortened: as §5
[26] = Volume of distribution at steady state in rat at […]; type: ADME, organism-based; details: in vivo; procedure, shortened: as §4

| Compound | half-life [1] | inhibition [2] | inhibition [3] | inhibition [4] | K [5] | IC50 (GTPase KRas [6]) | inhibition [7] | other results |
| --- | --- | --- | --- | --- | --- | --- | --- | --- |
| C=CC(=O)N1CC(NC(=O)Cn2c(C)c(C(=O)N3CCc4c(cccc4OC)C3)c3cc(Cl)ccc32)C1 | 100 min | 34% | 100% | 100% | 69 M⁻¹ s⁻¹ | 3550 nM | – | – |
| C=CC(=O)N1CC(NC(=O)Cn2cc(C(=O)N3CCc4ccccc4C3)c3cc(Br)ccc32)C1 | 100 min | 100% | 100% | 100% | 308 M⁻¹ s⁻¹ | – | 0% | – |
| C=CC(=O)N1CC(NC(=O)Cn2cc(C(=O)N3CCc4cc(Cl)ccc4C3)c3cc(Br)ccc32)C1 | 100 min | 55% | 100% | 100% | 132 M⁻¹ s⁻¹ | – | – | – |
| C=CC(=O)N1CC(NC(=O)Cn2cc(C(=O)NCCc3ccccc3)c3cc(Br)ccc32)C1 | 100 min | – | 100% | 59% | 12 M⁻¹ s⁻¹ | – | – | – |
| C=CC(=O)N1CC(NC(=O)Cn2cc(C(=O)NCc3ccccc3)c3cc(Br)ccc32)C1 | 100 min | – | 93% | 29% | 5 M⁻¹ s⁻¹ | – | – | – |
| C=CC(=O)N1CC(NC(=O)Cn2c(C)c(C(=O)N3CCc4c(cccc4OC)C3)c3cc(Br)ccc32)C1 | 100 min | 91% | 100% | 100% | 256 M⁻¹ s⁻¹ | 1680 nM | 14% | – |
| C=CC(=O)N1CC(NC(=O)COc2ccc(Br)cc2NC(=O)c2cc(C)no2)C1 | – | – | 63% | 11% | 2 M⁻¹ s⁻¹ | – | – | – |
| C=CC(=O)N1CC(NC(=O)Cn2cc(C(=O)N3CCc4cc(F)ccc4C3)c3cc(Br)ccc32)C1 | 100 min | 86% | 100% | 100% | 326 M⁻¹ s⁻¹ | – | – | – |
| C=CC(=O)N1CC(NC(=O)Cn2cc(C(=O)N3CCc4c(Cl)cccc4C3)c3cc(Br)ccc32)C1 | 100 min | 67% | 100% | 100% | 188 M⁻¹ s⁻¹ | – | – | – |
| C=CC(=O)N1CC(NC(=O)Cn2c(C3CC3)c(C(=O)N3CCc4c(cccc4OC)C3)c3cc(Br)ccc32)C1 | 100 min | 90% | – | 100% | 549 M⁻¹ s⁻¹ | 604 nM | 35% | – |
| C=CC(=O)N1CC(NC(=O)Cn2c(C)c(C(=O)N3CCc4c(cccc4OC)C3)c3cc(Br)cc(C)c32)C1 | 100 min | 39% | – | 100% | 83 M⁻¹ s⁻¹ | 299 nM | – | – |
| C=CC(=O)N1CC(NC(=O)Cn2cc(C(=O)N(C)Cc3ccccc3)c3cc(Br)ccc32)C1 | 100 min | – | 100% | 35% | 6 M⁻¹ s⁻¹ | – | – | – |
| C=CC(=O)N1CC(NC(=O)Cn2ccc3cc(Br)ccc32)C1 | 100 min | – | 67% | 14% | 2 M⁻¹ s⁻¹ | – | – | IC50 (GTPase KRas [8]): > 250000 nM |
| C=CC(=O)N1CC(NC(=O)COc2ccc(Br)cc2C(=O)N2CC=C(c3ccccc3)C2)C1 | 100 min | – | – | – | 26 M⁻¹ s⁻¹ | 11300 nM | – | IC50 (GTPase KRas [8]): 2780 nM |
| C=CC(=O)N1CC(NC(=O)Cn2cc(C(=O)N3CCc4c(cccc4OC)C3)c3cc(Br)cc(C)c32)C1 | 100 min | 100% | 100% | 100% | > 400 M⁻¹ s⁻¹ | – | – | – |
| C=CC(=O)N1CC(NC(=O)COc2ccc(Br)cc2)C1 | – | – | – | – | 0.3 M⁻¹ s⁻¹ | – | – | – |
| C=CC(=O)N1CC(NC(=O)Cn2c(C)c(C(=O)N3CCc4c(cccc4OC)C3)c3cc(Cl)cc(C)c32)C1 | 100 min | 85% | 100% | 100% | 583 M⁻¹ s⁻¹ | – | 40% | – |
| C=CC(=O)N1CC(NC(=O)Cn2cc(C(=O)N3CCc4c(F)cccc4C3)c3cc(Br)ccc32)C1 | 100 min | 77% | 100% | 100% | 247 M⁻¹ s⁻¹ | – | – | – |
| C=CC(=O)N1CC(NC(=O)Cn2c(C3CC3)c(C(=O)N3CCc4c(cccc4OC)C3)c3cc(Cl)cc(C)c32)C1 | 80 min | 94% | 100% | 100% | 2640 M⁻¹ s⁻¹ | – | 69% | hepatocyte CLint at 0.5 µM [9]: 53 µL/min/1e6 cells; hepatocyte CLint at 0.5 µM [10]: 228 µL/min/1e6 cells; fraction unbound at 5 µM [11]: 0.02; bioavailability [12]: 8%; microsomal CLint at 1 µM [13]: 197 µL/min/mg; fraction unbound at 5 µM [14]: 0.02; bioavailability [15]: < 1%; microsomal CLint at 1 µM [16]: 161 µL/min/mg; hepatocyte CLint at 0.5 µM [17]: 293 µL/min/1e6 cells; half-life [18]: 54 min; microsomal CLint at 1 µM [19]: 708 µL/min/mg; half-life [20]: 42 min; CL/F [21]: 107 mL/min/kg; solubility at 72 h [22]: 252 µM (≈ 141 µg/mL); CL/F [23]: 65 mL/min/kg; fraction unbound at 5 µM [24]: 0.04; Vdss [25]: 2.9 L/kg; IC50 (A549): 9.33 µM; IC50 (MIA PaCa-2): 67 nM; Vdss [26]: 2.6 L/kg |
| C=CC(=O)N1CC(NC(=O)Cn2cc(C(=O)N3CCc4c(cccc4OC)C3)c3cc(Br)ccc32)C1 | 100 min | 92% | 100% | 100% | 230 M⁻¹ s⁻¹ | 11400 nM | 13% | – |
